Assay results taken from PubChem BioAssay AID651740 (Broad Institute, 2012).
Screen size: about 5,600 compounds; about 1,200 (21%) were called active. Not shown: some 3% with an inconclusive outcome.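 Rule for the calls: active = mean inhibition above about 95%, with at least 55% of replicates also reaching it (limit read from the data); inconclusive = meets just one of the two conditions; inactive = meets neither condition.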 Only a sample is shown.

Experiment: inhibitors of intracellular T. cruzi replication, confirmation, NIH3T3 host cells, beta-gal parasites, cherry-pick, set 2 (AID 651740);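 note: plate controls were neutral control median for no effect and positive control median for full effect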
Settings: T. cruzi beta-gal in NIH3T3, GalScreen luminescence, 90 h; at 2.09 µM; hits give high values
In short: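 assay system = mouse NIH/3T3 fibroblasts infected with beta-galactosidase T. cruzi Tulahuen C4 | quantity = 5,000 fibroblasts/well | buffer or medium = 2% FBS DMEM with PSG | reagent = 5000 trypomastigotes per well | compound dosing = one concentration, 100 nL compound in DMSO | timing = ≥90 h infection with compound, 60 min read delay | signal = luminescence, GalScreen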

Structure (SMILES) | inhibition
CCC(=O)N1CC[C@@H]2[C@@H](CO)N(C)c3ccc(-c4cccc(OC)c4)cc3[C@@H]21 | 91.1% (inactive)
CCC(=O)N1CCCCN2[C@H](C1)[C@@H](c1ccc(-c3ccc(F)cc3)cc1)[C@@H]2CO | -6.94% (inactive)
Cc1ccc(S(=O)(=O)N2C[C@@H](O)COC[C@@H]3O[C@H](CC(=O)NCc4ccc(Cl)c(Cl)c4)CC[C@H]32)cc1 | 50.2% (inactive)
C[C@H]1CCCCO[C@H](CN(C)Cc2ccccc2)[C@@H](C)CN([C@@H](C)CO)C(=O)c2cc(NC(=O)c3ccccc3)ccc2O1 | 68.2% (inactive)
C[C@@H]1CN([C@@H](C)CO)S(=O)(=O)c2ccc(C#Cc3ccc(F)cc3)cc2O[C@H]1CN(C)C(=O)NC1CCCC1 | 81.2% (inactive)
C[C@H](CO)N1C[C@H](C)[C@H](CN(C)C(=O)Nc2ccc(C(F)(F)F)cc2)OCCCC[C@H](C)Oc2ccc(NC(=O)C3CCCCC3)cc2C1=O | 109% (active)
C[C@H](CO)N1C[C@H](C)[C@H](CN(C)C(=O)Nc2cccc3ccccc23)Oc2ncc(C#Cc3ccccc3)cc2C1=O | 59.1% (inactive)
C[C@@H]1CN([C@@H](C)CO)C(=O)c2cc(NC(=O)Nc3ccc4c(c3)OCO4)ccc2O[C@@H]1CN(C)Cc1ccc(Oc2ccccc2)cc1 | -1.56% (inactive)
CN(C)C(=O)c1ccc(-c2ccc([C@@H]3[C@H](CO)N4CCCCN(S(C)(=O)=O)C[C@@H]34)cc2)cc1 | 17.3% (inactive)
C[C@@H]1CCCCO[C@H](CN(C)S(=O)(=O)c2ccc(Cl)cc2)[C@H](C)CN([C@@H](C)CO)C(=O)c2cc(NS(=O)(=O)c3cccs3)ccc2O1 | 79.2% (inactive)
C[C@H](CO)N1C[C@H](C)[C@H](CN(C)S(=O)(=O)c2ccccc2)Oc2ncc(-c3cccc(C(F)(F)F)c3)cc2C1=O | 47.5% (inactive)
C[C@@H]1CN([C@@H](C)CO)C(=O)c2cc(NC(=O)Nc3ccc(C(F)(F)F)cc3)ccc2O[C@@H](C)CCCCO[C@H]1CN(C)C(=O)c1ccccc1 | 69.7% (inactive)
C[C@@H]1CN([C@@H](C)CO)C(=O)c2cc(NC(=O)C3CCCCC3)ccc2O[C@@H](C)CCCCO[C@H]1CN(C)Cc1ccncc1 | 78% (inactive)
CC(C)C#Cc1ccc2c(c1)O[C@H](CN(C)Cc1ccccc1)[C@H](C)CN([C@@H](C)CO)S2(=O)=O | 105% (active)
CNC[C@@H]1Oc2cc(C#CCC3CCCC3)ccc2S(=O)(=O)N([C@H](C)CO)C[C@H]1C | 31.6% (inactive)
COc1ccc(S(=O)(=O)N(C)C[C@H]2Oc3c(NC(=O)Nc4cccc5ccccc45)cccc3C(=O)N([C@@H](C)CO)C[C@H]2C)cc1 | 90.2% (inactive)
COc1ccccc1NC(=O)N1CCCCN2[C@H](C1)[C@H](c1ccc(-c3ccccc3)cc1)[C@@H]2CO | 65% (inactive)
COc1cccc(S(=O)(=O)N2CCCCN3[C@H](CO)[C@H](c4ccc(C#CC5CC5)cc4)[C@H]3C2)c1 | 102% (active)
C[C@@H]1CN([C@@H](C)CO)S(=O)(=O)c2ccc(C#CCN(C)C)cc2O[C@H]1CN(C)C(=O)C1CC1 | 98.9% (active)
CC(C)CC#Cc1ccc2c(c1)O[C@H](CN(C)Cc1ccncc1)[C@H](C)CN([C@H](C)CO)S2(=O)=O | 89.4% (inactive)
C/C=C/c1ccc([C@H]2[C@H]3CN(S(=O)(=O)c4ccccc4)CCCCN3[C@H]2CO)cc1 | 40.8% (inactive)

Structure (SMILES) | inhibition
C[C@@H]1CN([C@H](C)CO)C(=O)c2cc(-c3cncnc3)cnc2O[C@H]1CN(C)C(=O)Nc1ccc2c(c1)OCO2 | -52% (inactive)
O=C(CN1CCOCC1)N1CCCCN2[C@@H](CO)[C@H](c3ccc(-c4ccccc4)cc3)[C@@H]2C1 | 36.1% (inactive)
CCS(=O)(=O)N1CCCCN2[C@@H](CO)[C@@H](c3ccc(-c4ccccc4)cc3)[C@@H]2C1 | 27.5% (inactive)
Cc1ccc(-c2ccc([C@H]3[C@H](CO)N4CCCCN(Cc5cncnc5)C[C@@H]34)cc2)cc1 | 50.8% (inactive)
C[C@H]1CN([C@@H](C)CO)C(=O)c2ccccc2-c2ccccc2CO[C@@H]1CN(C)S(=O)(=O)c1ccc(C(F)(F)F)cc1 | 71.5% (inactive)
C[C@@H]1CN([C@H](C)CO)C(=O)c2cccc(NC(=O)NC3CCCCC3)c2O[C@H]1CN(C)Cc1ccc(C(F)(F)F)cc1 | 106% (active)
CC(C)NC(=O)Nc1ccc2c(c1)C(=O)N([C@H](C)CO)C[C@H](C)[C@H](CN(C)C(=O)Nc1ccc(C(F)(F)F)cc1)OCCCC[C@@H](C)O2 | 94% (inactive)
O=C(c1cccc(F)c1)N1CC[C@@H]2[C@@H](CO)Nc3ccc(C#Cc4cccc(F)c4)cc3[C@@H]21 | 106% (active)
Cc1ccccc1-c1ccc([C@@H]2[C@H](CO)N3CCCCN(S(=O)(=O)c4ccc(F)cc4)C[C@@H]23)cc1 | 62.4% (inactive)
C[C@H]1CCCCO[C@@H](CN(C)S(=O)(=O)c2cccs2)[C@@H](C)CN([C@@H](C)CO)C(=O)c2cc(NS(=O)(=O)c3ccc(Cl)cc3)ccc2O1 | 71% (inactive)
O=C(C[C@@H]1C[C@@H]2c3cc(NC(=O)c4ccc5c(c4)OCO5)ccc3O[C@@H]2[C@@H](CO)O1)NCc1ccc(Cl)cc1 | -3.27% (inactive)
C[C@@H]1CCCCO[C@@H](CN(C)CC2CC2)[C@H](C)CN([C@H](C)CO)C(=O)c2cc(NC(=O)C3CCCCC3)ccc2O1 | 89.3% (inactive)
COc1ccc(CN(C)C[C@H]2OCCCC[C@H](C)Oc3ccc(NC(=O)Nc4ccc5c(c4)OCO5)cc3C(=O)N([C@H](C)CO)C[C@@H]2C)cc1 | 83% (inactive)
COc1ccc(-c2ccc([C@H]3[C@H]4CN(C(=O)c5ccc6c(c5)OCO6)CCCCN4[C@H]3CO)cc2)cc1 | 50.5% (inactive)
OC[C@@H]1[C@H](c2ccc(C#CC3(O)CCCC3)cc2)[C@H]2CN(Cc3cncnc3)CCCCN12 | 79.8% (inactive)
C[C@@H]1CN([C@@H](C)CO)S(=O)(=O)c2ccc(C#Cc3ccc(F)cc3)cc2O[C@H]1CN(C)C(=O)c1ccccn1 | 14.4% (inactive)
Cc1ccc(S(=O)(=O)N(C)C[C@@H]2Oc3ncc(-c4cc5ccccc5o4)cc3C(=O)N([C@H](C)CO)C[C@@H]2C)cc1 | 43% (inactive)
COc1ccc(S(=O)(=O)Nc2ccc3c(c2)C(=O)N([C@@H](C)CO)C[C@H](C)[C@H](CN(C)Cc2ccc(C(F)(F)F)cc2)O3)cc1 | 42.3% (inactive)
COc1ccc(NC(=O)Nc2ccc3c(c2)C(=O)N([C@H](C)CO)C[C@@H](C)[C@H](CN(C)Cc2ccc(Cl)c(Cl)c2)OCCCC[C@@H](C)O3)cc1 | 114% (active)
CO[C@H](CN(C)S(=O)(=O)c1ccc(Cl)cc1)[C@@H](C)CN(Cc1ccccc1Cl)[C@H](C)CO | 48.7% (inactive)
